ChEMBL document CHEMBL1157589, “Antifungal 3,5-disubstituted furanones: From 5-acyloxymethyl to 5-alkylidene derivatives” (Bioorg Med Chem, 2010)
pIC50: −log10 of the molar value. Converted amounts (≈) assume the structure as drawn. The source made the active and inactive calls. The rule behind the calls is not given here.

What was measured:
Clavispora lusitaniae [1] = assay: Antifungal activity against Candida lusitaniae 2446/I after 48 hrs by microdilution method; assay type: functional
Outline: (§1)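 Yeasts held on Sabouraud dextrose agar. MIC by NCCLS M27-A broth microdilution in RPMI 1640 with L-glutamine, buffered with 0.165 M MOPS to pH 7.0. Compounds in DMSO (≤2% final), twofold dilutions 500–0.48. Final inoculum 5 × 10³ ± 0.2 cfu mL⁻¹. Incubated at 35 °C; absorbance at 540 nm read at 24 and 48 h. MIC is 80% growth inhibition versus control; run twice in duplicate.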

Candida albicans [2] = assay: Antifungal activity against Candida albicans ATCC 90028 after 24 hrs by microdilution method; assay type: functional; details: ATCC 90028, 24 h; outline: as §1
Lichtheimia corymbifera [3] = assay: Antifungal activity against Absidia corymbifera 272 after 48 hrs by microdilution method; assay type: functional; details: Lichtheimia corymbifera, 272, 48 h
Outline: (§2)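 Filamentous strains held on Sabouraud dextrose agar. NCCLS M27-A broth microdilution in RPMI 1640 with L-glutamine and 0.165 M MOPS, pH 7.0. DMSO diluent ≤2% final; twofold dilutions 500–0.48. Inoculum 5 × 10³ ± 0.2 cfu mL⁻¹ final.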

Pichia kudriavzevii [4] = assay: Antifungal activity against Candida krusei E28 after 24 hrs by microdilution method; assay type: functional; details: E28, 24 h; outline: as §1
[5] = system: Trichophyton mentagrophytes; assay: Antifungal activity against Trichophyton mentagrophytes 445 after 120 hrs by microdilution method; assay type: functional; details: Trichophyton mentagrophytes, 445, 120 h
Outline: (§3)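 Dermatophyte held on Sabouraud dextrose agar. M27-A microdilution in MOPS-buffered (0.165 M, pH 7.0) RPMI 1640 with L-glutamine. DMSO ≤2% final; twofold dilutions 500–0.48. Inoculum 5 × 10³ ± 0.2 cfu mL⁻¹ final. Incubated at 35 °C; MIC read visually at 72 and 120 h as 80% inhibition of control growth; determined twice in duplicate.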

Candida parapsilosis [6] = assay: Antifungal activity against Candida parapsilosis ATCC 22019 after 24 hrs by microdilution method; assay type: functional; details: Lodderomyces parapsilosis, ATCC 22019, 24 h; outline: as §1
Candida albicans [7] = assay: Antifungal activity against Candida albicans ATCC 44859 after 24 hrs by microdilution method; assay type: functional; details: ATCC 44859, 24 h; outline: as §1
Aspergillus fumigatus [8] = assay: Antifungal activity against Aspergillus fumigatus 231 after 24 hrs by microdilution method; assay type: functional; details: Aspergillus fumigatus, 231, 24 h; outline: as §2
[9] = system: Trichophyton mentagrophytes; assay: Antifungal activity against Trichophyton mentagrophytes 445 after 72 hrs by microdilution method; assay type: functional; details: Trichophyton mentagrophytes, 445, 72 h; outline: as §3
Pichia kudriavzevii [10] = assay: Antifungal activity against Candida krusei E28 after 48 hrs by microdilution method; assay type: functional; details: E28, 48 h; outline: as §1
HeLa S3 [11] = assay: Cytostatic activity against human HeLaS3 cells after 72 hrs by XTT assay; assay type: functional, cell-based
Candida albicans [12] = assay: Antifungal activity against Candida albicans ATCC 44859 after 48 hrs by microdilution method; assay type: functional; details: ATCC 44859, 48 h; outline: as §1
Pichia kudriavzevii [13] = assay: Antifungal activity against Candida krusei ATCC 6258 after 48 hrs by microdilution method; assay type: functional; details: ATCC 6258, 48 h; outline: as §1
CCRF-CEM [14] = assay: Cytostatic activity against human CCRF-CEM cells after 72 hrs by XTT assay; assay type: functional, cell-based; details: Homo sapiens, CCRF-CEM, 72 h; read-out: IC50
Outline: (§4)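 Leukemia cells (L1210 ATCC CCL 219, CCRF-CEM ATCC CCL 119, HL-60 ATCC CCL 240) grown in 24-well plates in RPMI 1640 with fetal calf serum. Growth assessed 72 h after drug addition. Viability measured by XTT spectrophotometric assay; potency given as IC50.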

Candida tropicalis [15] = assay: Antifungal activity against Candida tropicalis 156 after 24 hrs by microdilution method; assay type: functional; details: Candida tropicalis, 156, 24 h; outline: as §1
Candida albicans [16] = assay: Antifungal activity against Candida albicans ATCC 90028 after 48 hrs by microdilution method; assay type: functional; details: ATCC 90028, 48 h; outline: as §1
Pichia kudriavzevii [17] = assay: Antifungal activity against Candida krusei ATCC 6258 after 24 hrs by microdilution method; assay type: functional; details: ATCC 6258, 24 h; outline: as §1
Clavispora lusitaniae [18] = assay: Antifungal activity against Candida lusitaniae 2446/I after 24 hrs by microdilution method; assay type: functional; outline: as §1
Trichosporon beigelii [19] = assay: Antifungal activity against Trichosporon beigelii 1188 after 24 hrs by microdilution method; assay type: functional; details: Trichosporon beigelii, 1188, 24 h; outline: as §1
Candida tropicalis [20] = assay: Antifungal activity against Candida tropicalis 156 after 48 hrs by microdilution method; assay type: functional; details: Candida tropicalis, 156, 48 h; outline: as §1
Nakaseomyces glabratus [21] = assay: Antifungal activity against Candida glabrata 20/I after 24 hrs by microdilution method; assay type: functional; outline: as §1
Nakaseomyces glabratus [22] = assay: Antifungal activity against Candida glabrata 20/I after 48 hrs by microdilution method; assay type: functional; outline: as §1
HL-60 = assay: Cytostatic activity against human HL60 cells after 72 hrs by XTT assay; assay type: functional, cell-based; details: Homo sapiens, HL-60, 72 h; read-out: IC50; outline: as §4
Candida parapsilosis [23] = assay: Antifungal activity against Candida parapsilosis ATCC 22019 after 48 hrs by microdilution method; assay type: functional; details: Lodderomyces parapsilosis, ATCC 22019, 48 h; outline: as §1
Aspergillus fumigatus [24] = assay: Antifungal activity against Aspergillus fumigatus 231 after 48 hrs by microdilution method; assay type: functional; details: Aspergillus fumigatus, 231, 48 h; outline: as §2
Trichosporon beigelii [25] = assay: Antifungal activity against Trichosporon beigelii 1188 after 48 hrs by microdilution method; assay type: functional; details: Trichosporon beigelii, 1188, 48 h; outline: as §1
Lichtheimia corymbifera [26] = assay: Antifungal activity against Absidia corymbifera 272 after 24 hrs by microdilution method; assay type: functional; details: Lichtheimia corymbifera, 272, 24 h; outline: as §2
[27] = Chemical stability in tetrahydrofuran solution at 4.7 mg after 24 hrs in room temperature by HPLC analysis; assay type: physicochemical
[28] = Chemical stability in DMSO solution at 4.7 mg after 24 hrs in room temperature by HPLC analysis; assay type: physicochemical
CCRF-CEM [29] = assay: Induction of apoptosis in human CCRF-CEM cells assessed as loss of cellular plasma membrane integrity at 2.5 umol/L after 72 hrs by annexin-V FITC staining-based flow cytometry; assay type: functional, cell-based
Outline: (§5)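 CCRF-CEM cells grown with compound at 2.5 µmol/L alongside untreated controls. Apoptotic and necrotic populations detected by flow cytometry using an Annexin V-FITC apoptosis kit, following the manufacturer's protocol.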

CCRF-CEM [30] = assay: Induction of apoptosis in human CCRF-CEM cells assessed as loss of cellular […] membrane integrity at 2.5 umol/L after 72 hrs by annexin-V FITC staining-based flow cytometry; assay type: functional, cell-based; outline: as §5
CCRF-CEM [31] = assay: Cell cycle arrest in human CCRF-CEM cells assessed as increase in accumulation at S phase at 2.5 umol/L after 72 hrs by FACS analysis; assay type: functional, cell-based
Outline: (§6)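 CCRF-CEM cells cultured with compound at 2.5 µmol/L. At the 72 h growth endpoint, cells ethanol-fixed and stained with propidium iodide in RNase A-containing buffer. Cell-cycle distribution analysed by flow cytometry against untreated control cells.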

CCRF-CEM [32] = assay: Cell cycle arrest in human CCRF-CEM cells assessed as decrease in accumulation at G2/M phase at 2.5 umol/L after 72 hrs by FACS analysis; assay type: functional, cell-based; outline: as §6
CCRF-CEM [33] = assay: Cell cycle arrest in human CCRF-CEM cells assessed as increase in accumulation at G1 phase at 2.5 umol/L after 72 hrs by FACS analysis; assay type: functional, cell-based; outline: as §6
CCRF-CEM [34] = assay: Induction of apoptosis in human CCRF-CEM cells assessed as necrotic cells at 2.5 umol/L after 72 hrs by annexin-V FITC staining-based flow cytometry; assay type: functional; outline: as §5
L1210 = assay: Cytostatic activity against mouse L1210 cells after 72 hrs by XTT assay; assay type: functional, cell-based; details: Mus musculus, L1210, 72 h; read-out: IC50; outline: as §4
HeLa S3 [35] = assay: Cytostatic activity against human HeLaS3 cells after 48 hrs by XTT assay; details: Homo sapiens, HeLa S3, 48 h; read-out: IC50

SMILES	MIC80 (Clavispora lusitaniae [1]) [µM]	MIC80 (Candida albicans [2]) [µM]	MIC80 (Lichtheimia corymbifera [3]) [µM]	MIC80 (Pichia kudriavzevii [4]) [µM]	MIC80 [5] [µM]	MIC80 (Candida parapsilosis [6]) [µM]	MIC80 (Candida albicans [7]) [µM]	MIC80 (Aspergillus fumigatus [8]) [µM]	MIC80 [9] [µM]	MIC80 (Pichia kudriavzevii [10]) [µM]	MIC80 (Candida albicans [12]) [µM]	MIC80 (Pichia kudriavzevii [13]) [µM]	MIC80 (Candida tropicalis [15]) [µM]	MIC80 (Candida albicans [16]) [µM]	MIC80 (Pichia kudriavzevii [17]) [µM]	MIC80 (Clavispora lusitaniae [18]) [µM]	MIC80 (Trichosporon beigelii [19]) [µM]	MIC80 (Candida tropicalis [20]) [µM]	MIC80 (Nakaseomyces glabratus [21]) [µM]	MIC80 (Nakaseomyces glabratus [22]) [µM]	other results
COCC1C=C(c2ccc(Br)cc2)C(=O)O1 (configuration not stated)	125 (≈ 35.4 µg/mL)	31.2 (≈ 8.85 µg/mL)	250 (≈ 70.8 µg/mL)	250 (≈ 70.8 µg/mL)	31.2 (≈ 8.85 µg/mL)	125 (≈ 35.4 µg/mL)	15.6 (≈ 4.42 µg/mL)	31.2 (≈ 8.85 µg/mL)	31.2 (≈ 8.85 µg/mL)	500 (≈ 142 µg/mL)	31.2 (≈ 8.85 µg/mL)	250 (≈ 70.8 µg/mL)	62.5 (≈ 17.7 µg/mL)	31.2 (≈ 8.85 µg/mL)	250 (≈ 70.8 µg/mL)	62.5 (≈ 17.7 µg/mL)	62.5 (≈ 17.7 µg/mL)	62.5 (≈ 17.7 µg/mL)	125 (≈ 35.4 µg/mL)	125 (≈ 35.4 µg/mL)	IC50 (HeLa S3 [11]): Not Active; pIC50 (CCRF-CEM [14]): 5.66; pIC50 (HL-60): 4.80; MIC80 (Candida parapsilosis [23]): 250 µM (≈ 70.8 µg/mL); MIC80 (Aspergillus fumigatus [24]): 62.5 µM (≈ 17.7 µg/mL); MIC80 (Trichosporon beigelii [25]): 125 µM (≈ 35.4 µg/mL); MIC80 (Lichtheimia corymbifera [26]): 125 µM (≈ 35.4 µg/mL)
CC(=O)OCC1C=C(c2ccc(Br)cc2)C(=O)O1 (configuration not stated)	7.81 (≈ 2.43 µg/mL)	3.9 (≈ 1.21 µg/mL)	15.6 (≈ 4.86 µg/mL)	7.81 (≈ 2.43 µg/mL)	3.9 (≈ 1.21 µg/mL)	3.9 (≈ 1.21 µg/mL)	0.49 (≈ 0.152 µg/mL)	0.98 (≈ 0.305 µg/mL)	1.95 (≈ 0.607 µg/mL)	7.81 (≈ 2.43 µg/mL)	1.95 (≈ 0.607 µg/mL)	7.81 (≈ 2.43 µg/mL)	7.81 (≈ 2.43 µg/mL)	3.9 (≈ 1.21 µg/mL)	3.9 (≈ 1.21 µg/mL)	3.9 (≈ 1.21 µg/mL)	7.81 (≈ 2.43 µg/mL)	7.81 (≈ 2.43 µg/mL)	1.95 (≈ 0.607 µg/mL)	1.95 (≈ 0.607 µg/mL)	Stability [27]: Stable; Stability [28]: < 3 h; MIC80 (Candida parapsilosis [23]): 15.6 µM (≈ 4.86 µg/mL); MIC80 (Aspergillus fumigatus [24]): 3.91 µM (≈ 1.22 µg/mL); MIC80 (Trichosporon beigelii [25]): 7.81 µM (≈ 2.43 µg/mL); MIC80 (Lichtheimia corymbifera [26]): 7.81 µM (≈ 2.43 µg/mL)
C=C1C=C(c2ccc(Br)cc2)C(=O)O1	15.6 (≈ 3.92 µg/mL)	3.9 (≈ 0.979 µg/mL)	125 (≈ 31.4 µg/mL)	7.81 (≈ 1.96 µg/mL)	3.9 (≈ 0.979 µg/mL)	7.81 (≈ 1.96 µg/mL)	0.49 (≈ 0.123 µg/mL)	1.95 (≈ 0.49 µg/mL)	1.95 (≈ 0.49 µg/mL)	7.81 (≈ 1.96 µg/mL)	1.95 (≈ 0.49 µg/mL)	7.81 (≈ 1.96 µg/mL)	7.81 (≈ 1.96 µg/mL)	7.81 (≈ 1.96 µg/mL)	7.81 (≈ 1.96 µg/mL)	7.81 (≈ 1.96 µg/mL)	3.9 (≈ 0.979 µg/mL)	15.6 (≈ 3.92 µg/mL)	1.95 (≈ 0.49 µg/mL)	1.95 (≈ 0.49 µg/mL)	Activity (CCRF-CEM [29]): Active; Activity (CCRF-CEM [30]): Active; pIC50 (CCRF-CEM [14]): 5.60; Activity (CCRF-CEM [31]): Active; Activity (CCRF-CEM [32]): Active; Activity (CCRF-CEM [33]): Active; Activity (CCRF-CEM [34]): > 80%; pIC50 (HL-60): 4.74; MIC80 (Candida parapsilosis [23]): 15.6 µM (≈ 3.92 µg/mL); pIC50 (L1210): 4.68; MIC80 (Aspergillus fumigatus [24]): 7.81 µM (≈ 1.96 µg/mL); MIC80 (Trichosporon beigelii [25]): 15.6 µM (≈ 3.92 µg/mL); MIC80 (Lichtheimia corymbifera [26]): 31.2 µM (≈ 7.85 µg/mL); pIC50 (HeLa S3 [35]): 5.68
